Measurements gathered from unrelated publications.
Lines come from different studies, so protocols differ.
CSF1R autoinhibited: Macrophage colony-stimulating factor 1 receptor, autoinhibited (CSF1R, Homo sapiens, UniProt P07333)
CSF1R: Macrophage colony-stimulating factor 1 receptor (CSF1R, Homo sapiens, UniProt P07333)

Compound	target	read-out	mode	technique	tested at	quantity	result
C=CC(=O)N1CCC([C@@H]2CCNc3c(C(N)=O)c(-c4ccc(Oc5ccccc5)cc4)nn32)CC1	CSF1R autoinhibited	cell-free assay	–	–	1 µM	inhibition	0%
COc1ccc2[nH]c3c4[nH]c5ccc(OC)cc5c4c4c(c3c2c1)C(=O)NC4=O	CSF1R	binding	–	competition with immobilised ligand	1 µM	remaining binding	58%
CCCCC(=O)Nc1ccc(-c2ccc3ncn(CCC)c(=O)c3c2)cn1	CSF1R	binding	–	competition with immobilised ligand	0.5 µM	remaining binding	88%
C#Cc1cnc(Nc2ccnc(CO)c2)nc1Nc1ccccc1S(C)(=O)=NC#N (centres unmarked)	CSF1R	cell-free assay	–	–	1 µM	remaining signal	53%
Cc1ccc(NC(=O)c2ccnc(C(F)(F)F)c2)cc1-c1cc(OCCO)nc(N2CCOCC2)c1	CSF1R autoinhibited	binding	–	competition with immobilised ligand	1 µM	remaining binding	87%
CC#CC(=O)N1CCC[C@H]1c1nc(-c2ccc(C(=O)Nc3ccccn3)cc2)c2c(N)nccn12	CSF1R	enzyme activity	inhibitor	–	1 µM	inhibition	0%
C1=C/COCc2cc(ccc2OCCN2CCCC2)Nc2nccc(n2)-c2cccc(c2)COC/1	CSF1R autoinhibited	binding	–	–	0.1 µM	remaining binding	53%
N#Cc1ccc(NC(=O)Nc2ccccc2)cc1	CSF1R	cell-free assay	–	competition with immobilised ligand	25 µM	remaining binding	61%
